Measured values reported in ChEMBL document CHEMBL1135605, “Preparation and characterization of platinum(II) and (IV) complexes of 1,3-diaminepropane and 1,4-diaminebutane: circumvention of cisplatin resistance and DNA interstrand cross-link formation in CH1cisR ovarian tumor cells” (J Med Chem, 2002).

How the values were obtained:
A2780 [1] = test: Compound was evaluated against human Ovarian carcinoma cell line A2780cisR; type: functional, cell-based
Outline: (§1)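 MTT cell survival assay. Compounds dissolved in 10 mM NaClO4 in distilled water, with 1 mg/mL stocks freshly prepared. Final concentrations 0–200 μM added to the cultures. Survival read 24 h later by absorbance at 520 nm. IC50 (concentration giving 50% cell killing) taken from % survival vs concentration curves. Run in quadruplicate.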

A2780 [2] = test: Compound was evaluated against human Ovarian carcinoma cell line A2780; type: functional, cell-based; outline: as §1
CH1 [3] = test: Compound was evaluated against human Ovarian carcinoma cell line CH1; type: functional, cell-based; outline: as §1
PAM212 [4] = test: Compound was evaluated against normal Pam 212 cell line; type: functional, cell-based, Mus musculus; outline: as §1
PAM212 [5] = test: Compound was evaluated against transformed murine keratinocytes Pam 212-ras cell line; type: functional, cell-based, Mus musculus; outline: as §1
CH1 [6] = test: Compound was evaluated against human Ovarian carcinoma cell line CH1cisR; type: functional, cell-based; outline: as §1

Row | Substance | IC50 (A2780 [1]) | IC50 (A2780 [2]) | IC50 (CH1 [3]) | IC50 (PAM212 [5]) | IC50 (CH1 [6]) | IC50 (PAM212 [4])
1 | CARBOPLATIN | 178 µM | 18 µM | 52 µM | > 200 µM | 185 µM | > 200 µM
2 | Cis-[Pt(1,3-diaminepropane)2(O-Succinate)2] | > 200 µM | > 200 µM | > 200 µM | > 200 µM | > 200 µM | > 200 µM
3 | Cis-[Pt(1,3-diaminepropane)2(O-Maleate)2] | > 200 µM | > 200 µM | > 200 µM | > 200 µM | > 200 µM | > 200 µM
4 | Cis-[Pt(1,3-diaminepropane)2(O-Glutarate)2] | > 200 µM | > 200 µM | > 200 µM | > 200 µM | > 200 µM | > 200 µM
5 | Cis-[Pt(1,3-diaminepropane)2] 1,1-cyclobutanedicarboxylate | > 200 µM | > 200 µM | > 200 µM | > 200 µM | > 200 µM | > 200 µM
6 | Cis-[Pt(1,3-diaminebutane)2] 1,1-cyclobutanedicarboxylate | > 200 µM | > 200 µM | > 200 µM | > 200 µM | > 200 µM | > 200 µM
7 | Cis-[Pt(1,3-diaminepropane)2(OH)2] 1,1-cyclobutanedicarboxylate | > 200 µM | > 200 µM | > 200 µM | > 200 µM | > 200 µM | > 200 µM

The next lines start with results.

Row | IC50 (A2780 [1]) | IC50 (A2780 [2]) | IC50 (CH1 [3]) | IC50 (PAM212 [5]) | IC50 (CH1 [6]) | Substance | IC50 (PAM212 [4])
8 | > 200 µM | > 200 µM | > 200 µM | > 200 µM | > 200 µM | Cis-[Pt(1,3-diaminebutane)2(OH)2] 1,1-cyclobutanedicarboxylate | > 200 µM
9 | > 200 µM | > 200 µM | > 200 µM | > 200 µM | > 200 µM | Cis-[Pt(1,3-diaminebutane)2(O-Succinate)2] | > 200 µM
10 | 36 µM | 2 µM | 6 µM | 72 µM | 25 µM | CISPLATIN | 44 µM
11 | 1 µM | 0.3 µM | 4.5 µM | 64 µM | 8 µM | Cis-[Pt(1,3-diaminepropane) 1,1-cyclobutanedicarboxylate] | 85 µM
12 | 0.74 µM | 0.32 µM | 3.3 µM | 42 µM | 6 µM | Cis-[Pt(1,3-diaminebutane) 1,1-cyclobutanedicarboxylate] | 100 µM
